Source: PubChem BioAssay (several laboratories)
This excerpt belongs to a sample that is enriched for hits.
Lmaj promast: reduces viability of Leishmania major promastigotes; resazurin fluorescence viability; inhibition, % at 10 µM; 200,000 compounds, 9% hits; in the data active means inhibition above about 50%;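 further: promastigotes grown with compound for 44 hours at 28 °C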
Dynein transport: dynein cargo transport inhibition; 220,000 compounds, 0.47% hits; 3617.4 mouse cells, GR-EGFP nuclear translocation imaging; test concentration mostly 20 µM; stimulated with dexamethasone, 1 µM; active compounds read low; z-score, hits read low;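 active means plate z-score of nuclear minus cytoplasmic receptor signal below a set negative limit, without overly bright fluorescence or cell loss, cut at about -3.5 in these data, passing the limit was not always enough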;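 further: z-score of nuclear minus cytoplasmic ring GR-EGFP intensity difference per well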
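medium = tetracycline-free induction medium containing charcoal-stripped FBS | probe or stimulus = dexamethasone, 1.0 µM final | timing = 48 h induction, then 1 h compound, then 30 min agonist, 37 °C | detection = automated 10x imaging of fixed Hoechst-stained cells | read-out basis = nuclear versus cytoplasmic GR-EGFP signal, averaged per well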
T cruzi repl: blocks replication of Trypanosoma cruzi | 300,000 compounds, 1.4% hits | AID 1885 | inhibition, % (no concentration beside the values) | T. cruzi beta-gal in NIH3T3, luminescence, 90 h;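 active means mean inhibition across valid replicates above about 55%, limit read from the data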;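 further: signal also drops with host cell toxicity which is not excluded here; 0% = plate median of DMSO wells and 100% = zero luminescence signal; higher percent means less beta-gal luminescence so fewer parasites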
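Read-out: Parasite load inhibition, % | Test system: Mouse NIH/3T3 fibroblasts infected with β-gal-expressing T. cruzi Tulahuen C4 | Amount: 5,000 cells/well | Medium: DMEM, 2% fetal bovine serum | Signal: GalScreen β-gal luminescence, detergent lysis, 60 min | Timing: 3 h attach, ≥90 h co-culture | Also added: Tulahuen C4 trypomastigotes, 5000/well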
CHOP inhibitor: blocks CHOP induction under ER stress; CHO-K1 CHOP-promoter luciferase, tunicamycin-induced, 15-18 h; inhibition, % at 10 µM; 220,000 compounds, 3.8% hits; AID 2732;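 active means compounds that reduced the stress-induced luciferase reporter signal by more than about 70% of percent inhibition, limit read from the data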;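 further: 0% = tunicamycin plus vehicle and 100% = wells without tunicamycin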
CHOP UPR activ: activators of apoptotic arm of unfolded protein response (CHOP) | CHO-CHOP luciferase reporter, UPR activation, luminescence; percent of tunicamycin response over DMSO baseline | activation, % at 10 µM | 330,000 compounds, 0.34% hits;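 active means at 10 µM dose, activation of 40% or more, normalized to positive control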;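 further: 100% = tunicamycin at 10 µg/mL and 0% = DMSO alone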
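Test system: CHO-CHOP cells, stable luciferase reporter of PERK-eIF2a-CHOP signalling | Quantity: 500 CHO-CHOP cells per well | Buffer or medium: F12 plus 10% serum | Compound dosing: 10 µM single point, 0.5% DMSO | Schedule: 6 h compound treatment, 37 °C | Signal: Luciferase luminescence | Control set: Tunicamycin high control, DMSO low control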
UPR XBP1 act: adaptive UPR (XBP1) activation; AID 463104; CHO-XBP1 luciferase reporter, IRE1-XBP1 UPR activation, luminescence; percent of tunicamycin response, DMSO as zero; 330,000 compounds, 0.33% hits; activation, % at 20 µM;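 active means versus positive control, 20 µM dose yields 30% or more activation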;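 further: 100% = tunicamycin at 10 µg/mL and 0% = DMSO only wells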
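incubation = overnight seeding at 37 °C, 6 h compound treatment at 37 °C | assay system = CHO-XBP1 cells stably carrying IRE1-XBP1-driven luciferase reporter | input = 1000 cells per well | detection = luciferase luminescence | dosing = single point, 20 µM final compound, 1% DMSO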
* hit, by the source's call; ? = inconclusive; · = no result given.

SMILES | Lmaj promast | Dynein transport | T cruzi repl | CHOP inhibitor | CHOP UPR activ | UPR XBP1 act
COc1cc(CO)ccc1OCC(=O)Nc1ccc(Br)cc1 | -5 | -0.79 | -5 | 5 | 9 | 1
Cc1ccc(C(=O)N/C(=C/c2ccc(-c3ccc(Br)cc3)o2)C(=O)NC2CCS(=O)(=O)C2)cc1 (configuration not stated) | 69* | -0.17 | 0 | 65 | -2 | -3
O=C(CCl)NC(=O)NC12CC3CC(CC(C3)C1)C2 | 101* | -3.4 | 12 | 103* | · | ·
O=C(c1sc2ccccc2c1Cl)N(Cc1ccccc1)C1CCS(=O)(=O)C1 (configuration not stated) | 46 | 0.56 | 15 | -13 | -1 | 0
CC(=O)c1cnc2c(-c3cccc(Br)c3)cnn2c1C | 88* | 0.023 | -5 | 37 | 4 | 0
Cc1ccc(C(=O)N(CCCN(C)C)c2nc3ccc(Cl)cc3s2)cc1C | 82* | 2.4 | 70* | 28 | 2 | 2
Cc1ccc(-c2nc(SCC(=O)NCCN3C(=O)CSC3=O)[nH]c2-c2ccc(C)cc2)cc1 | 81* | -0.96 | 15 | 36 | 2 | -2
CCOC(=O)c1nc(Nc2ccc(Nc3ccccc3)cc2)c2ccccc2n1 | 40 | -1 | 16 | -17 | · | ·
O=[N+]([O-])c1ccc(Nc2ccccc2)nc1 | 56* | 0.42 | 13 | 5 | 1 | 4
COc1cc(Nc2nc(-c3ccccc3)c3cc(C)ccc3n2)cc(OC)c1OC | 61* | 1.2 | 26 | 48 | 4 | 4
CCN1CCN(c2ccc(N3CCN(S(=O)(=O)c4cc([N+](=O)[O-])ccc4C)CC3)nn2)CC1 | · | · | 30 | · | 2 | 3
O=C(O)c1cc(-c2c[nH]c3ccccc23)nc2cc3ccccc3cc12 | · | -1.2 | 2 | 7 | 4 | 2
CC(C)CCNC(=O)C(=O)Nc1ccc2c(c1)N(S(=O)(=O)c1cccs1)CCC2 | · | · | 46 | · | 2 | 5
Cc1oc2c(CN3CCOCC3)c(O)ccc2c(=O)c1-c1ccc(Br)cc1 | 99* | 1.1 | -2 | 8 | -1 | -3
CCOc1ccc(C(=O)C(C)OC(=O)CN2C(=O)NC(C)(C)C2=O)cc1 (configuration not stated) | · | · | ? | · | 5 | -1
O=C(NC1CCN(S(=O)(=O)c2ccccc2C(F)(F)F)CC1)c1ccco1 | · | · | 4 | · | 0 | 0
CCOC(=O)C1CCCN(Cc2ccc(OCC)cc2)C1 (configuration not stated) | 90* | -0.33 | 50 | 31 | -1 | -2
CC(=O)Nc1ccc(NC(=O)C(Sc2ccccc2)c2ccccc2)cc1 (configuration not stated) | · | -0.44 | 11 | 18 | 1 | -1
N=c1n(CC(=O)c2ccc(Br)cc2)c2ccccc2n1Cc1ccccc1 | · | · | · | · | 7 | 20
COC(=O)C1=CN(c2cc(C)cc(C)c2)C=C(C(=O)OC)C1c1ccc(OC)c(O)c1 | · | · | 37 | · | 3 | -4
CCOc1ccc(CCNC(=O)CCn2ccc3cc(S(=O)(=O)N4CCCC4)ccc32)cc1 | · | · | 6 | · | 4 | -4
CN1/C(=C\C(=O)c2cccc(S(=O)(=O)N3CCCCC3)c2)C(C)(C)c2ccccc21 | 99* | -0.56 | 43 | 28 | 0 | 3
O=C(CSc1nnc(NC(=O)c2ccccc2Cl)s1)Nc1ccc2c(c1)oc1ccccc12 | 50 | -1.1 | -30 | 71* | 3 | 1
Cc1ccc(CN=c2c([N+](=O)[O-])nn(-c3ccc4c(c3)OCCO4)n2O)cc1 | 98* | -0.25 | 32 | 24 | 3 | 1
OCCC1CN(Cc2cccc(-n3cccn3)c2)CCN1Cc1ccccc1 (configuration not stated) | 79* | 0.79 | -6 | 18 | 2 | 1
SMILES | Lmaj promast | Dynein transport | T cruzi repl | CHOP inhibitor | CHOP UPR activ | UPR XBP1 act
CC(=O)Nc1ccc(CN2CCCC(C(=O)c3ccc(C(F)(F)F)cc3)C2)cc1 (configuration not stated) | 82* | -0.47 | 3 | -5 | 0 | 4
C=CCc1ccccc1OCC(CN1CCCCC1)OC(C)=O (configuration not stated) | 65* | -1.2 | 8 | 33 | -1 | -3
Cn1c(SCc2ccc(C#N)cc2)nnc1-c1ccncc1 | · | · | -13 | · | 2 | -5
O=C(NCc1nc2ccccc2[nH]1)C1=C[C@@H](c2ccccc2)C[C@@H](OCc2ccc(CO)cc2)O1 | 85* | 0.33 | 9 | 26 | 1 | 0
COC(=O)C1=C(Nc2ccc(C)cc2)C=C(C)C(C(=O)OC)C1c1cccc(OC)c1 (configuration not stated) | 45 | -0.94 | 58* | -17 | -1 | 0
O=C(CC(=O)Nc1cccc(F)c1)Nc1cccc(F)c1 | · | · | 5 | · | 4 | -3
O=C(CCCOc1ccccc1)Nc1ccc(Cl)cn1 | -4 | -0.53 | -16 | 72* | 1 | 1
COc1ccc(C(c2nnnn2C2CCCC2)N2CCC(C)CC2)cc1 (configuration not stated) | 90* | -0.4 | 21 | 83* | 0 | 1
CCCS(=O)(=O)c1nc(S(=O)(=O)c2ccc(C)cc2)c(NCCCN(C)C)s1 | 95* | 0.47 | 36 | 12 | 1 | 0
COc1ccc(/C=C/c2c([N+](=O)[O-])c(=O)n(C)c(=O)n2C)cc1O | 90* | -2.1 | -18 | 8 | 0 | -4
CCC(Oc1ccc(Br)cc1Cl)C(=O)Nc1nnc(C2CC2)s1 (configuration not stated) | · | · | -2 | · | 1 | -4
CNC(=O)c1ccccc1NC(=O)C1CC(=O)N(C(C)C)C1 (configuration not stated) | · | · | 4 | · | 2 | -3
COCCNCc1ccccc1[N+](=O)[O-] | · | · | · | · | 0 | -2
CCS(=O)(=O)N1CCN(c2ccccn2)CC1 | 92* | -0.5 | 3 | -2 | -1 | -1
CCN(CC(=O)Nc1ccc(NC(C)=O)cc1)C(=O)CCCc1nc2ccccc2s1 | · | · | · | · | -1 | -1
COc1ccc(CCN2C(=O)CC(Cc3ccc(Br)cc3)C2=O)cc1OC (configuration not stated) | 56* | 0.33 | 5 | 30 | -2 | -1
O=C(NCCCN1CCOCC1)c1ccc(-n2nc(C(F)(F)F)cc2-c2cccs2)cc1 | 3 | 0.61 | 1 | 76* | -1 | 1
O=S(=O)(Nc1ccc(-n2cnnn2)cc1)c1ccc(F)c(F)c1F | · | -0.7 | -3 | 25 | 0 | -1
COc1ccc(C(C#N)N2N=C(c3ccccc3)CC2c2ccccc2)cc1OC (configuration not stated) | 100* | -0.64 | 6 | 15 | 2 | -1
Cc1ccc2cc(CN(CCN(C)C)C(=S)Nc3ccccc3)c(=O)[nH]c2c1C | 13 | -0.21 | 23 | 1 | 1 | 1
Cc1nn(CC(=O)Nc2ccc(Cl)cc2Cl)c(=O)c2ccccc12 | · | · | 10 | · | -2 | -4
CCC(NC(=O)c1ccccc1NC(=O)c1ccco1)C(=O)O (configuration not stated) | 89* | 0.52 | · | 69 | -1 | -3
